Results reported in ChEMBL document CHEMBL3774355, “Quinoxalinone (Part II). Discovery of (Z)-3-(2-(pyridin-4-yl)vinyl)quinoxalinone derivates as potent VEGFR-2 kinase inhibitors” (Bioorg Med Chem, 2016).
pIC50: −log10 of the molar value. Active and inactive are the calls of the source. No cut-off for these calls is given here.

Assays:
MCF7 = assay: Cytotoxicity against human MCF7 cells assessed as growth inhibition after 24 hrs by MTT assay; assay type: functional, cell-based; conditions: MCF7, 24 h
How it was run: (§1)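 Cells seeded at 8000/well in RPMI-1640 with 10% heat-inactivated FBS and left to adhere 10 h. Compound then added in RPMI-1640 with 1% FBS and 0.1% DMSO for 24 h at 37 °C. MTT added for 4 h, formazan dissolved in DMSO, OD read at 590 nm. Inhibition calculated relative to control and zero-setting wells; IC50 derived from inhibition ratios; two experiments in triplicate.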

[1] = Cytotoxicity against human 3AO cells assessed as growth inhibition after 24 hrs by MTT assay; assay type: functional, cell-based; how it was run: as §1
[2] = Cytotoxicity against human PC3 cells assessed as growth inhibition after 24 hrs by MTT assay; assay type: functional, cell-based; conditions: PC-3, 24 h; how it was run: as §1
K562 = assay: Cytotoxicity against human K562 cells assessed as growth inhibition after 24 hrs by MTT assay; assay type: functional, cell-based; conditions: K562, 24 h; how it was run: as §1
HeLa = assay: Cytotoxicity against human HeLa cells assessed as growth inhibition after 24 hrs by MTT assay; assay type: functional, cell-based; how it was run: as §1
[3] = Cytotoxicity against human BEAS2B cells assessed as growth inhibition after 24 hrs by MTT assay; assay type: cell-based; conditions: BEAS-2B; how it was run: as §1
HUVEC = assay: Antiangiogenic activity against HUVEC cells assessed as inhibition of VEGF-induced tube formation after 8 hrs by microscopic analysis; assay type: functional, cell-based; conditions: Homo sapiens
How it was run: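 HUVECs trypsinized and seeded on Matrigel (polymerized 1 h, 37 °C) at 10^5 cells/well, incubated with compound at 0.1, 1 and 10 µg/mL for 8 h at 37 °C in CO2 until tube networks formed; Pazopanib as positive control. Morphology imaged in five random fields per well; experiment repeated 3 times.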

Danio rerio [4] = species on record: Danio rerio; assay: Antiangiogenic activity against transgenic zebra fish embryos expressing green fluorescence protein assessed as inhibition of intersegmental vessel formation at 10 to 100 uM after 24 hrs by confocal fluorescence microscopy; assay type: functional, organism-based
How it was run: (§2)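 Tg(flk1:GFP) embryos, dechorionated one day post-fertilization, 10 per well in 3 mL assay solution with 0.1% PTU added; compounds at 10, 50, 100 µM, 0.2% DMSO as vehicle control, vatalanib as positive control; 28 °C. ISV formation scored by confocal microscopy (50- and 100-fold) after 24 h treatment; repeated at least three times.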

[5] = biological target: Fibroblast growth factor receptor 1 (Homo sapiens) (UniProt P11362); assay: Inhibition of human recombinant FGFR1 at 1 uM after 50 mins by microtiter plate based luciferase reporter gene assay
Chain of Fibroblast growth factor receptor 1 (Homo sapiens) (P11362 22-822 limits assumed): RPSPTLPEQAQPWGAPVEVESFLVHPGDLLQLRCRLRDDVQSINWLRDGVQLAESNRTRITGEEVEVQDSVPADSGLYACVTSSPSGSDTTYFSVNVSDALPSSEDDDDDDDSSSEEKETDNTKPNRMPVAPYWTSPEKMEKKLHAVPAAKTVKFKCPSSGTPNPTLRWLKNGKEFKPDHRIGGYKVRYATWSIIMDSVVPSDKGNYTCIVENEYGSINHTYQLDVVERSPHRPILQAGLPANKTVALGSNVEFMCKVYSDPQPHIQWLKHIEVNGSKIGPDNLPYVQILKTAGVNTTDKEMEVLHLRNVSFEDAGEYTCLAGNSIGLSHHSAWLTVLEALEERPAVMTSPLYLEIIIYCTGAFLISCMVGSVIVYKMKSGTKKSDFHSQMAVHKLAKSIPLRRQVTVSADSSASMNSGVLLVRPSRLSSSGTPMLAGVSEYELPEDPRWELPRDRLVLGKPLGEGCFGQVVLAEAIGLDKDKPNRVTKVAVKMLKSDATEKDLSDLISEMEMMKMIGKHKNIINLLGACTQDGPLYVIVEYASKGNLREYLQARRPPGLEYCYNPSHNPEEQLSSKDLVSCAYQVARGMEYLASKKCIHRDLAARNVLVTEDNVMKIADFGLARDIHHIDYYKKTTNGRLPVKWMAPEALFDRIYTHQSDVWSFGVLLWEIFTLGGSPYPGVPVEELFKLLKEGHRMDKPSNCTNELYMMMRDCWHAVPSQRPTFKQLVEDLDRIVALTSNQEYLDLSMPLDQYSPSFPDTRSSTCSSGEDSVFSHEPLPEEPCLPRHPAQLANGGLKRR

[6] = biological target: Vascular endothelial growth factor receptor 2 (Homo sapiens) (UniProt P35968); conditions: at 1 µM
Chain of Vascular endothelial growth factor receptor 2 (Homo sapiens) (P35968 whole entry): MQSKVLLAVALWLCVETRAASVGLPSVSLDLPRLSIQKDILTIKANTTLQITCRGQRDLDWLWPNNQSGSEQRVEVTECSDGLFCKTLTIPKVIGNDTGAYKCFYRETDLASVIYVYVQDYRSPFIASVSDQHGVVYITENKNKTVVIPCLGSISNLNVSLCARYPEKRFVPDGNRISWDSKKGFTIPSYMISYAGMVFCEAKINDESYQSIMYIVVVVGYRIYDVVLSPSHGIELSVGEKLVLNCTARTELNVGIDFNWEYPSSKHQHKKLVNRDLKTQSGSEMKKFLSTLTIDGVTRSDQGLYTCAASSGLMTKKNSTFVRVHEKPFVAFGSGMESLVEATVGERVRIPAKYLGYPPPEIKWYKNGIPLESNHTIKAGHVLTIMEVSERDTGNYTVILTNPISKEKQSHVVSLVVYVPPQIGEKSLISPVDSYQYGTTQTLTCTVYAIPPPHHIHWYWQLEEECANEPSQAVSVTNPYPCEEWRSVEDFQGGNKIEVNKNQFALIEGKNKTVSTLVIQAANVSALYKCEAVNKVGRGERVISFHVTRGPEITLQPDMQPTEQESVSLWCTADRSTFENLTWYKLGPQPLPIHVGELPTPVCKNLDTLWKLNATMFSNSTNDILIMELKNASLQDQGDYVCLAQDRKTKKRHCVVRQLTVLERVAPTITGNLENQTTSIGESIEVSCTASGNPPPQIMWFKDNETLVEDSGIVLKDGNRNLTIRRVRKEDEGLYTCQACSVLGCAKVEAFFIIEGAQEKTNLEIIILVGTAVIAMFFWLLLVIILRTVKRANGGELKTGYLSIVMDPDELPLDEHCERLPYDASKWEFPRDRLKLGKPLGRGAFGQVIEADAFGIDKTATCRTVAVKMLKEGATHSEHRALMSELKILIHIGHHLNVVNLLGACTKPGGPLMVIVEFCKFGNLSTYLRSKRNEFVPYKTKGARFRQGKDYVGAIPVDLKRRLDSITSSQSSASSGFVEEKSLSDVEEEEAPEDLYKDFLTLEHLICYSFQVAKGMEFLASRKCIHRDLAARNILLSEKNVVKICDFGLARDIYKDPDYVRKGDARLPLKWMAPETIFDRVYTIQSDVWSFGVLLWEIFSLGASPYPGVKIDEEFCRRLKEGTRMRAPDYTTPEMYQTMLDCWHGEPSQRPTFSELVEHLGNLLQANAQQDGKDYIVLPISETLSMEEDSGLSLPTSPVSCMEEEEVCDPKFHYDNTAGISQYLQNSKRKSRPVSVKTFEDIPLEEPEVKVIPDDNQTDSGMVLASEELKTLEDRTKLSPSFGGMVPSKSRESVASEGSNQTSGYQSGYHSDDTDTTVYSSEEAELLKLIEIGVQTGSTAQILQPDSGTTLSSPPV

Danio rerio [7] = species on record: Danio rerio; assay: Antiangiogenic activity against transgenic zebra fish embryos expressing green fluorescence protein assessed as inhibition of intersegmental vessel formation at 100 uM after 24 hrs by confocal fluorescence microscopy; assay type: functional, organism-based; how it was run: as §2

inhibition [5] [%]	inhibition [6] [%]	SMILES	pIC50 (MCF7)	pIC50 [1]	pIC50 [2]	pIC50 (K562)	pIC50 (HeLa)	pIC50 [3]	inhibition (HUVEC)	inhibition (Danio rerio [4])	inhibition (Danio rerio [7])
		Cc1nc2ccccc2n(CC(=O)Nc2ccc(F)cc2)c1=O	< 4.00	< 4.00	< 4.00	< 4.00	4.26	< 4.00			
		COc1cc2nc(/C=C\c3ccncc3)c(=O)n(CC(=O)Nc3ccccc3)c2cc1OC	< 4.00	4.25	< 4.00	< 4.00	< 4.00	< 4.00			
8	56	O=C(Cn1c(=O)c(/C=C\c2ccncc2)nc2ccccc21)Nc1ccc(Cl)c(Cl)c1	4.32	< 4.00	< 4.00	< 4.00	< 4.00	< 4.00	Dose-dependent effect	Dose-dependent effect	
0	37	O=C(COc1nc2ccccc2nc1/C=C\c1ccncc1)Nc1ccc(Cl)cc1	< 4.00	< 4.00	< 4.00	4.30	< 4.00	< 4.00	Dose-dependent effect	Active	
		Cc1ccc(NC(=O)COc2nc3ccccc3nc2C)cc1	< 4.00	< 4.00	< 4.00	< 4.00	4.13	< 4.00			
0	19	Cc1nc2ccccc2n(CC(=O)Nc2ccc(Cl)cc2)c1=O	< 4.00	4.40	< 4.00	< 4.00	< 4.00	< 4.00	Dose-dependent effect		Active
2	6	O=C(Cn1c(=O)c(/C=C\c2ccncc2)nc2ccccc21)Nc1ccc(F)cc1	4.31	< 4.00	4.22	< 4.00	< 4.00	< 4.00	Dose-dependent effect	inactive	
		Cc1ccc(NC(=O)COc2nc3ccccc3nc2/C=C\c2ccncc2)cc1	4.22	< 4.00	< 4.00	< 4.00	< 4.00	< 4.00			
		Cc1ccccc1NC(=O)Cn1c(=O)c(/C=C\c2ccncc2)nc2ccccc21	< 4.00	4.16	< 4.00	< 4.00	< 4.00	< 4.00			
5	44	O=C(Cn1c(=O)c(/C=C\c2ccncc2)nc2ccccc21)Nc1ccc(Cl)cc1	< 4.00	< 4.00	< 4.00	4.30	< 4.00	< 4.00	Dose-dependent effect	Dose-dependent effect	
		O=C(Cn1c(=O)c(/C=C\c2ccncc2)nc2ccccc21)Nc1ccccc1	< 4.00	< 4.00	< 4.00	4.26	< 4.00	< 4.00			
		Cc1nc2ccccc2nc1OCC(=O)Nc1ccc(Cl)cc1	< 4.00	< 4.00	4.17	< 4.00	< 4.00	< 4.00			
		Cc1nc2ccccc2n(Cc2ccc(NC(=O)c3ccc(Cl)cc3)cc2)c1=O	4.32	< 4.00	4.40	< 4.00	< 4.00	< 4.00			
		Cc1ccc(Nc2nccc(N(C)c3ccc4c(C)n(C)nc4c3)n2)cc1S(N)(=O)=O [PAZOPANIB]	4.11	4.30	< 4.00	4.05	< 4.00	< 4.00			
		COc1ccc(NC(=O)Cn2c(=O)c(/C=C\c3ccncc3)nc3ccccc32)cc1OC	< 4.00	< 4.00	< 4.00	4.26	< 4.00	< 4.00			
		Cc1ccc(C(=O)Nc2ccc(Cn3c(=O)c(C)nc4ccccc43)cc2)cc1	< 4.00	< 4.00	< 4.00	< 4.00	< 4.00	< 4.00			
